Scp-1 inhibitor – inhibitors of human Scp-1 phosphatase; actives 0.88% (n = 340,000); inhibition, % at 20 µM; Recombinant Scp1, phosphopeptide, malachite green phosphate absorbance; AID 493091; Q9GZU7;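 active = inhibition above about 50% at 20 µM, limit read from the data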;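 also: plate controls were DMSO wells with enzyme for no effect and wells lacking enzyme for full effect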
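Test system: SCP-1 phosphatase catalytic domain, residues 76-261 | Compound dosing: One concentration, 20 µM, with 1.0% DMSO | Schedule: 45 min room-temperature reaction, 5 min colour, 30 min stabiliser | Detection: Absorbance at 630 nm | Read-out basis: % inhibition of SCP-1 phosphate liberation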
LMPTP block – LMPTP (human) inhibition; inhibition, % at 20 µM; recombinant LMPTP-A, OMFP fluorogenic substrate, fluorescence intensity; actives 0.22% (n = 360,000); AID 651560;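 active = compounds that cut the enzyme signal by at least half of the control window in the single-dose screen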;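 also: plate controls were DMSO wells with enzyme plus substrate for no effect and substrate without enzyme for full effect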
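Assay system: LMPTP-A phosphatase enzyme | Input: 0.625 nM enzyme | Also added: Fluorogenic phosphatase substrate OMFP at 400 µM final | Compound dosing: One test concentration per compound, 20 µM, with 3% DMSO overall | Schedule: 50 min enzyme reaction at room temperature, protected from light | Signal: Fluorescence intensity | Benchmarks: no-enzyme and uninhibited controls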
SUMO1-SIM PPI – modulators of human SUMO1-mediated protein-protein interactions | P63165 | SUMO1 binding to a labelled peptide, TR-FRET, 1 h | inhibition, % at 20 µM | actives 0.33% (n = 360,000); in the data active = inhibition above about 37%
DNMT1 block – inhibitors of human DNMT1 | P26358 | DNMT1 molecular beacon, Hinp1I cleavage, fluorescence | inhibition (reported as % activation of signal), % at 10 µM | actives 0.83% (n = 360,000) | AID 588458; in the data active = inhibition above about 50%
STEP inh – blocks human striatal-enriched tyrosine phosphatase; P54829; recombinant STEP, OMFP fluorogenic substrate, fluorescence; inhibition, % at 20 µM; actives 0.25% (n = 360,000); AID 588621;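 active = inhibition at 20 µM, scaled per plate between control wells, above about 37%, limit read from the data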;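 also: 0% = DMSO with enzyme and substrate and 100% = substrate only without enzyme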
Target sequence (P54829 whole entry, looked up): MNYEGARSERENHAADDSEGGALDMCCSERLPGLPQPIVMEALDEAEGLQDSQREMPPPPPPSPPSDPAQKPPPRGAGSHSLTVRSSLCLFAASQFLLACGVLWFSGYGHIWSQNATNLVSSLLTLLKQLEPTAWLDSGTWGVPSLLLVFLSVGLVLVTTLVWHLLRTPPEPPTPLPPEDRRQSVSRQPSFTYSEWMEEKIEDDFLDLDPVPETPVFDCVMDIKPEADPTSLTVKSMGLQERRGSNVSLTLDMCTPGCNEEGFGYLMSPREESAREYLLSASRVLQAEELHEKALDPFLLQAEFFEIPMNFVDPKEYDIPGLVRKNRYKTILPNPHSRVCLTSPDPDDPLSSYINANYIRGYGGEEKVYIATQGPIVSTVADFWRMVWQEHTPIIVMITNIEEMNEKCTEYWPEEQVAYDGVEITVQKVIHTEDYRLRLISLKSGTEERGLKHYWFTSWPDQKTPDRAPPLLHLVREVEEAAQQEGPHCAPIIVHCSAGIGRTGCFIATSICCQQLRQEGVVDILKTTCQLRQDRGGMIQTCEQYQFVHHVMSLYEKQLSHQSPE
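Material: STEP (striatal-enriched tyrosine phosphatase) enzyme, cell-free; Compound dosing: 20 µM single dose in 1% DMSO; Technique: fluorescence read at 480 nm ex / 540 nm em; Times: reaction 20 min, ambient temperature; Medium: 50 mM Bis-Tris pH 6.0 with 2.5 mM DTT and 0.005% Tween 20; Also added: OMFP at 25 µM.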
GRK2 aptamer HTS – inhibitors of human GRK2 displacing RNA aptamer; P25098; bead flow cytometry, FAM-aptamer displacement from GRK2; inhibition of aptamer binding, % at 10 µM; actives 0.59% (n = 330,000);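 active = inhibition of aptamer binding above 40%, roughly 3 SD of noise, on plates passing a quality check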;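 also: median bead fluorescence of bound FAM aptamer so fluorescent compounds give negative values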
Scp-1 conf – Scp-1 (human) inhibition, single-dose confirmed | shares compounds with Scp-1 inhibitor | recombinant SCP-1 catalytic domain, phosphate release, malachite green absorbance | inhibition, % at 20 µM | actives 61% (n = 2,500);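 also: plate controls were DMSO with enzyme for no effect and buffer wells lacking enzyme for full effect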
MG interference – counter-screen for Scp-1 inhibitors: colorimetric interference | shares compounds with Scp-1 inhibitor | Colorimetric interference counterscreen, malachite green absorbance 630 nm | apparent inhibition (interference), % at 20 µM | 2,500 tested, under 10 active | AID 540313;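 also: compounds added after enzyme reaction finished so only phosphate colour detection is probed; plate controls were DMSO wells with completed Scp-1 reaction for no effect and substrate wells lacking enzyme for full effect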
Scp-1 Tm shift – validation of human Scp-1 inhibitors by thermal shift binding. shares compounds with Scp-1 inhibitor. Recombinant SCP1, Sypro Orange thermal shift Tm. thermal shift relative to vanadate control, % at 40 µM. actives 25% (n = 1,500). AID 540329;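 active = substances whose mean melting-temperature shift, as a percentage of the reference inhibitor's shift, reaches about 5.3%, limit read from the data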;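 also: 0% = Tm of DMSO wells and 100% = Tm with sodium orthovanadate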
* = called active by the depositor. Only some compounds are listed: those with a hit (about 2.1% of all), similar ones and a draw of the others.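 The calls were made as follows, unless noted: active = inhibition of at least 30% at 20 µM; inactive = the rest.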

`O=C(CSc1nnc(-c2ccc(S(=O)(=O)N3CCCC3)cc2)o1)NCc1ccco1` gave Scp-1 inhibitor 62*, LMPTP block 1, SUMO1-SIM PPI 3, DNMT1 block 10, STEP inh -2, GRK2 aptamer HTS 3, Scp-1 conf 43*, MG interference -17 and Scp-1 Tm shift -6.
Screening C[N+]1(CCOc2ccc([N+](=O)[O-])cc2)CCOCC1 returned Scp-1 inhibitor 106*, LMPTP block -3, SUMO1-SIM PPI -13, DNMT1 block 3, STEP inh -1, GRK2 aptamer HTS 3, Scp-1 conf 85*, MG interference -11 and Scp-1 Tm shift -11.
CC/C(=N\NC(=O)CNC(=O)/C=C/c1ccco1)c1ccccc1 was read as Scp-1 inhibitor 94*, LMPTP block 0, SUMO1-SIM PPI 1, DNMT1 block 10, STEP inh 0, GRK2 aptamer HTS 2, Scp-1 conf 15 and MG interference -6.
`COc1ccc(OC)c(N(CC(=O)Nc2ccccc2C(=O)NCc2ccco2)S(C)(=O)=O)c1` gave Scp-1 inhibitor -8, LMPTP block -1, SUMO1-SIM PPI 3, DNMT1 block 0, STEP inh -2 and GRK2 aptamer HTS 5.
Cc1cc(C)cc(N(CCC#N)C(=O)COC(=O)c2ccc(OCc3c(C)noc3C)cc2)c1 was read as Scp-1 inhibitor 51*, LMPTP block 1, SUMO1-SIM PPI 6, DNMT1 block 0, STEP inh 0, GRK2 aptamer HTS 1, Scp-1 conf -16 and MG interference -12.
Screening COc1ccc2nc(NC(=O)c3sc4nc(C)cc(C)c4c3N)sc2c1 returned Scp-1 inhibitor -13, LMPTP block 1, SUMO1-SIM PPI 10, DNMT1 block -10, STEP inh 5 and GRK2 aptamer HTS 0.
CSCCC(NC(=O)c1ccccc1Br)C(=O)NNC(=O)c1ccncc1 (stereo not drawn) was read as Scp-1 inhibitor -4, LMPTP block -2, SUMO1-SIM PPI -1, DNMT1 block 0, STEP inh -1 and GRK2 aptamer HTS 0.
`CCC1ON(c2ccccc2)C2c3nc4ccccc4n3CC12` (stereo not drawn) gave Scp-1 inhibitor 2, LMPTP block -1, SUMO1-SIM PPI -10, DNMT1 block 1, STEP inh -1 and GRK2 aptamer HTS 1.
`CSc1cccc(N2CC(C(=O)Nc3cccc(S(=O)(=O)N4CCCC4)c3)CC2=O)c1` (stereo not drawn) gave Scp-1 inhibitor 74*, LMPTP block 1, SUMO1-SIM PPI -1, DNMT1 block 0, STEP inh -3, GRK2 aptamer HTS 2, Scp-1 conf 76*, MG interference -24 and Scp-1 Tm shift -14.
For COc1ccc(CCC(=O)N2c3ccccc3N=C(c3ccc(C(F)(F)F)cc3)C2C(=O)NC(C)C)cc1 (stereo not drawn) the results were LMPTP block 1 and SUMO1-SIM PPI -19.
Cc1cnc(-c2nc3ccccc3n2C(C(=O)Nc2c(C)cccc2C)C2CC2)cn1 (stereo not drawn) was read as LMPTP block 0 and SUMO1-SIM PPI 2.
Screening COc1cccc(N=Cc2nc(-c3ccccc3)oc2OC(C)=O)c1 returned Scp-1 inhibitor -14, LMPTP block -1, SUMO1-SIM PPI -1, DNMT1 block -7, STEP inh 2 and GRK2 aptamer HTS 0.

High-throughput results (PubChem BioAssay)
